Test [1] has as its system Bacillus subtilis. The test is described as follows: Antimicrobial activity against Bacillus subtilis after 24 hrs by agar well diffusion assay. It is filed as functional. A digest of the protocol:
(§1)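 Bacterial isolates from a university culture collection were grown in Mueller-Hinton broth for 8 h at 37 °C, then swabbed onto nutrient agar plates. Test solutions went into wells cut in the agar, with commercial antibiotics as positive reference. Plates were incubated at 37 °C for 24 h, and the MIC was read from the zones of inhibition.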

For test [2], the system named is Staphylococcus aureus. Briefly: Antimicrobial activity against Staphylococcus aureus after 24 hrs by agar well diffusion assay. It is filed as functional. A digest of the protocol: as §1
Test [3] deals with Vibrio cholerae. Briefly: Antimicrobial activity against Vibrio cholerae after 24 hrs by agar well diffusion assay. It is filed as functional.
Test [4] deals with Escherichia coli. Briefly: Antimicrobial activity against Escherichia coli after 24 hrs by agar well diffusion assay. It is filed as functional. A digest of the protocol:
as §1

In test [5] the test system is Proteus vulgaris. The test is described as follows: Antimicrobial activity against Proteus vulgaris after 24 hrs by agar well diffusion assay. It is filed as functional. A digest of the protocol: as §1
In test [6] the test system is Candida albicans. Briefly: Antifungal activity against Candida albicans after 48 hrs by agar well diffusion assay. Type of test: functional. A digest of the protocol: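 C. albicans, kept on Sabouraud's dextrose agar, was grown in Sabouraud's dextrose broth at 37 °C for 8 h to make the inoculum for agar well diffusion. The MIC was recorded.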
Test [7] has as its target Gyrase B (Escherichia coli) (UniProt Q6S6F1). The test is described as follows: Inhibition of Escherichia coli DNA gyrase B.

SMILES strings stand for the structures. ≈ marks a conversion by molar mass, not a printed value. Calls of active or inactive are those of the source. The calls are words filed in the database; no cut-off is given here.

For the compound `O=S1(=O)c2ccc(cc2)Cn2cc[n+](c2)Cc2cccc(c2)C[n+]2ccn(c2)Cc2ccc1cc2.[Br-].[Br-]`, the MIC worked out at 20 µg/mL in test [1]; 30 µg/mL in test [2]; 35 µg/mL in test [3]; 55 µg/mL in test [4]; 40 µg/mL in test [5]; 40 µg/mL in test [6].

Regarding `O=S1(=O)c2ccc(cc2)Cn2cc[n+](c2)Cc2ccc(cc2)S(=O)(=O)c2ccc(cc2)C[n+]2ccn(c2)Cc2ccc1cc2.[Br-].[Br-]`, the MIC in test [1] was 10 µg/mL; in test [2], 5 µg/mL; in test [3], 10 µg/mL; in test [4], 15 µg/mL; in test [5], 15 µg/mL; in test [6] it was 5 µg/mL. For the same compound, in test [7], the inhibition result was “Active”.

`O=C1c2ccc(cc2)C[n+]2ccn(c2)Cc2ccc(cc2)S(=O)(=O)c2ccc(cc2)Cn2cc[n+](c2)Cc2ccc1cc2.[Br-].[Br-]`: the MIC is 15 µg/mL in test [1]; 15 µg/mL in test [2]; 5 µg/mL in test [3]; 25 µg/mL in test [4]; 30 µg/mL in test [5]; 5 µg/mL in test [6]. The inhibition entry in test [7] was “Active”.

For `COc1cc2c(OC)cc1C[n+]1ccn(c1)Cc1ccc(cc1)S(=O)(=O)c1ccc(cc1)Cn1cc[n+](c1)C2.[Br-].[Br-]`, the MIC worked out at 15 µg/mL in test [1]; 10 µg/mL in test [2]; 40 µg/mL in test [3]; 30 µg/mL in test [4]; 30 µg/mL in test [5]; 10 µg/mL in test [6].

`Clc1ccccc1C(c1ccccc1)(c1ccccc1)n1ccnc1` [CLOTRIMAZOLE] came in with an MIC in test [6] of 5 µg/mL (≈ 14.5 µM).

For the compound `O=S1(=O)c2ccc(cc2)Cn2cc[n+](c2)Cc2ccc(cc2)C[n+]2ccn(c2)Cc2ccc1cc2.[Br-].[Br-]`, the MIC in test [1] was found to be 30 µg/mL; in test [2] it was 25 µg/mL; in test [3], 70 µg/mL; in test [4] it was 60 µg/mL; in test [5] it was 40 µg/mL; in test [6], 25 µg/mL.

Regarding `O=C(O)c1cn(C2CC2)c2cc(N3CCNCC3)c(F)cc2c1=O` [CIPROFLOXACIN], the MIC in test [1] is 5 µg/mL (≈ 15.1 µM); in test [2] it was 5 µg/mL (≈ 15.1 µM); in test [3], 10 µg/mL (≈ 30.2 µM); in test [4], 5 µg/mL (≈ 15.1 µM); in test [5], 10 µg/mL (≈ 30.2 µM).

As to `O=S1(=O)c2ccc(cc2)Cn2cc[n+](c2)Cc2ccc(cc2)-c2cccc(c2)-c2ccc(cc2)C[n+]2ccn(c2)Cc2ccc1cc2.[Br-].[Br-]`, the MIC is 15 µg/mL in test [1]; 30 µg/mL in test [2]; 25 µg/mL in test [3]; 25 µg/mL in test [4]; 20 µg/mL in test [5]; 5 µg/mL in test [6].

With `O=C1c2ccc(cc2)C[n+]2ccn(c2)Cc2ccc(cc2)S(=O)(=O)c2ccc(cc2)Cn2cc[n+](c2)Cc2ccc(cc2)C(=O)c2cccc1c2.[Br-].[Br-]`, the MIC in test [1] was 35 µg/mL; in test [2], 40 µg/mL; in test [3], 30 µg/mL; in test [4] it was 30 µg/mL; in test [5], 25 µg/mL; in test [6], 15 µg/mL.

On to `O=S1(=O)c2ccc(cc2)Cn2cc[n+](c2)Cc2ccccc2C[n+]2ccn(c2)Cc2ccc1cc2.[Br-].[Br-]`, for which the MIC in test [1] came out at 40 µg/mL; in test [2], 40 µg/mL; in test [3] it was 35 µg/mL; in test [4], 30 µg/mL; in test [5], 60 µg/mL; in test [6], 20 µg/mL.

For the origin of these results see ChEMBL document CHEMBL1795268, “Synthesis and antimicrobial activity of some novel dicationic sulphonophanes” (2011).
